# Bioassay records from PubChem.
# Rtt109 HAT inh – blocks Candida albicans Rtt109/Vps75 acetyltransferase activity. Q5AAJ8. purified Rtt109/Vps75, ThioGlo CoA-SH fluorescence, 4 h. inhibition, % at 34.9 µM. 330,000 compounds, 0.16% hits. AID 540336;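 active means inhibition of at least 50% in every replicate; inconclusive means best replicate reaches 50% inhibition but some replicates fall short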
# Target sequence (Q5AAJ8 whole entry, looked up): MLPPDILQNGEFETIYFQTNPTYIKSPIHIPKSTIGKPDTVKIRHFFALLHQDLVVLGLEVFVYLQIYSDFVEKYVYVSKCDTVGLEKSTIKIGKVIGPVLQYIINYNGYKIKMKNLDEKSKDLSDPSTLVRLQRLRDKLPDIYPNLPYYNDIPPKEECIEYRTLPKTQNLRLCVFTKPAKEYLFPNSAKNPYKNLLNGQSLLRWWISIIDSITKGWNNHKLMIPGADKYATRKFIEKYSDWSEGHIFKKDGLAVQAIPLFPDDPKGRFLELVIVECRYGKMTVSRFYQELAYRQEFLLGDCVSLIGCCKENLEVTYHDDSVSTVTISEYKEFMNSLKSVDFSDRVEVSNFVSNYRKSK
# Cneo AK release – Cryptococcus neoformans lysis via adenylate kinase release; C. neoformans lysis, adenylate kinase release luminescence, 4 h; normalised: neutral wells 0, clomiphene wells 100; lysis activity, % at 15 µM; 360,000 compounds, 0.2% hits;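 active means mean lysis activity across replicates of at least 80%, whatever share of replicates individually reach that level; inactive means mean lysis activity below 80%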
#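 Material: C. neoformans cells | Amount: Yeast cell density of 5 × 10^6 cells/mL | Medium: Fresh YPD growth medium | Dosing: Single dose | Times: Static 4 h at 37 °C with compound, 1 h detection | Detection: AK luminescence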
# miR122 inh – inhibitors of miR-122 in Huh7 cells; activation (reporter increase), % at 12.5 µM; Huh7 miR-122 Renilla luciferase sensor, 48 h; neutral wells = 0, positive control = 100; 340,000 compounds, 0.3% hits;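 active means mean replicate activation score at least 90 and every replicate individually at or above 90; inconclusive means only one of the two criteria met; inactive means neither criterion met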;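 further: higher luciferase means less miR-122 activity so hits act as miR-122 inhibitors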
# INS-1E GSIS act – primary screen for activators of insulin secretion dependent on glucose, INS-1E cells, GLuc reporter luminescence | 370,000 compounds, 0.61% hits | INS-1E GLuc reporter insulin secretion, 2-3 h | activation, % at 16.6 µM | AID 743287;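 active means lowest replicate activation of at least 40%, so every replicate reaches that level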;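 further: 0% = median of neutral control wells and 100% = median of IBMX positive control wells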
# Env fusion inh – HIV envelope-mediated fusion inhibition. HeLa-JRFL Env/CEM21 cell fusion, luciferase. inhibition, % at 12.3 µM. 360,000 compounds, 1.1% hits. AID 651610;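 active means mean replicate inhibition score of at least 50 and every replicate individually at or above 50; inconclusive means only one of the two criteria met; inactive means mean below 50 and not all replicates reaching 50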;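 further: 0% = plate neutral controls and 100% = maraviroc near 300 nM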
# dFosB activator – mouse delta FosB homodimer activation; P13346; purified delta FosB, TAMRA-CDK5 oligo fluorescence polarization; percent of positive-control signal above neutral wells; activation, % at 25 µM; 340,000 compounds, 0.99% hits; AID 493131;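 active means mean activation above about 17%, with every replicate also reaching it, limit read from the data, passing the limit was not always enough; inconclusive means only one of the two conditions met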
# Target sequence (P13346 whole entry, looked up): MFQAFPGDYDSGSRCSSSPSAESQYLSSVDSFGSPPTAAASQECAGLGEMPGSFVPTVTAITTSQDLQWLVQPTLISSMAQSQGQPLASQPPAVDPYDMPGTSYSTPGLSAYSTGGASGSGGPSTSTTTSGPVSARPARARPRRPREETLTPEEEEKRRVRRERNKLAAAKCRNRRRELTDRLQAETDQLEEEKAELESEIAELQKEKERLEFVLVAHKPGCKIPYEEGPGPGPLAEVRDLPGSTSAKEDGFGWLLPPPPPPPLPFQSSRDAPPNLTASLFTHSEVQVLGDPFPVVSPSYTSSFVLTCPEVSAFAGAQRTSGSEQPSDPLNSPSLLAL
# * marks the source's active call; other numbers are inactive results; ? = inconclusive; · = no result shown; [ ] = dose if it differs, or a comment. Shown are actives, neighbours in structure and some others; about 2.4% of the full set was active somewhere.
SMILES,Rtt109 HAT inh,Cneo AK release,miR122 inh,INS-1E GSIS act,Env fusion inh,dFosB activator
C[C@H](CO)N1C[C@H](C)[C@H](CN(C)S(=O)(=O)c2cccc(F)c2)Oc2ncc(-c3cccc(F)c3)cc2C1=O,·,14.4,12.3[16.7 µM],11.8,26.7[16.7 µM],·
CCCNC(=O)C[C@@H]1CC[C@H]2[C@@H](COC[C@H](O)CN2Cc2ccccc2F)O1,·,96.9*,-0.2[16.7 µM],1.2,4.7[16.7 µM],·
Cc1ccc(S(=O)(=O)N(C)C[C@H]2Oc3ccc(NC(=O)CCCCCC(=O)Nc4ccccc4N)cc3CC(=O)N([C@H](C)CO)C[C@H]2C)cc1,·,-1.4,8.6[16.7 µM],16.7,29.6[16.7 µM],·
COCC#Cc1cnc2c(c1)C(=O)N([C@@H](C)CO)C[C@@H](C)[C@@H](CN(C)C(=O)CN1CCOCC1)O2,·,-5.1,-4.2[16.7 µM],30.7,-4.1[16.7 µM],·
CC(C)(C)OC(=O)N(CCc1ccccc1)Cc1cccc(OCc2cccc(NC(=O)c3ccccc3)c2)c1,3.6,3.7,-0.5,6.5,66.1*,-8.4
CN(C)c1ccc(NC(=O)c2sc(SCC(=O)Nc3ccc(Br)cc3)nc2N)cc1,6.6,1.1,-3.5,·,·,28.5*
CCCNC(=O)N[C@H]1CC[C@H](CC(=O)NC2CCCCC2)O[C@H]1CO,·,-2.1,·,0.2,7.3[16.7 µM],·
CC(=O)N1[C@H](CO)[C@@H](c2ccccc2)C12CN(C(=O)Nc1ccccc1F)C2,·,·,·,0.4,·,·
CCc1ccc(/C=C/C(=O)C2C(=O)c3ccccc3C2=O)cc1,11.0,·,·,-4.3,-96.3,-9.7
CC(C)C#Cc1ccc([C@H]2[C@H]3CN(C(=O)Cc4cccnc4)CC(=O)N3[C@H]2CO)cc1,·,·,·,-0.3,·,·
CC(OC(=O)C1COc2ccccc2O1)C(=O)N(C)c1ccccc1 (stereo not given),-1.1,·,·,0.2,5.8,1.9
C[C@@H]1CN([C@@H](C)CO)C(=O)Cc2cc(NS(=O)(=O)c3cn(C)cn3)ccc2O[C@@H]1CN(C)C(=O)Nc1cccc2ccccc12,·,-1.3,7.7[16.7 µM],6.3,3.1[16.7 µM],·
Cc1ccc(-n2c(C)cc(C3N=C(N)Nc4nc5ccccc5n43)c2C)c(C)c1 (stereo not given),0.7,-0.7,-1.3,4.9,·,64.6*
O=C(Nc1nc(-c2cccs2)cs1)c1cccc(S(=O)(=O)N2CCCCC2)c1,-13.4,0.5,56.6,·,68.5*,4.1
O=S(=O)(N[C@@H]1CC[C@@H](CCn2cc(-c3ccccc3F)nn2)O[C@H]1CO)c1ccc(F)cc1,·,·,·,-2.8,·,·
Cc1ccccc1-n1sc2cc(F)ccc2c1=O,101.8*,-3.2,-3.4,44.7*,-16.5,-2.6
CCCCn1c(N)c(N(CC(C)C)C(=O)c2cccc(S(=O)(=O)N(C)c3ccccc3)c2)c(=O)[nH]c1=O,5.3,-0.2,·,-27.3,6.8,3.3
O=C(O)C1(P(=O)(c2ccccc2)c2ccccc2)CCCC1,5.6,-0.9,5.6,·,-25.3,-3.4
COc1ccc(CN2C[C@@H](C)[C@@H](OC)CN(C)C(=O)c3cc(NC(=O)C4CC4)ccc3OC[C@H]2C)cc1,·,-6.0,·,0.9,-34.7[16.7 µM],·
Cc1ccccc1OCC(=O)N/N=C/c1ccccn1,-5.0,·,·,4.9,-1.8,-1.8
CCOC(=O)c1c(CN(C)C)n(C)c2ccc(OC(C)=O)cc12,1.8,4.0,·,·,·,2.6
COc1ccc(CC2C(=O)NC(C)C(=O)N(C)C3Cc4ccc(cc4)Oc4cc(ccc4O)CC(C(=O)NC(C)C(=O)NC(C)C(=O)N2C)N(C)C3=O)cc1 (stereo not given),-6.4,·,-6.5,-25.3,77.1*,-9.3
Cc1ccc(S(=O)(=O)N(C)C[C@@H]2Oc3ccc(NC(=O)Nc4cccc5ccccc45)cc3CC(=O)N([C@H](C)CO)C[C@@H]2C)cc1,·,0.9,-11.5[16.7 µM],7.1,56.5*[16.7 µM],·
Cn1nc(C2CC2)cc1NC(=O)C1(C)CCN1C(=O)c1ccccc1CCc1ccccc1 (stereo not given),·,0.5,-3.6,·,64.1*,·
CCn1c(/C=C/Nc2ccccc2)[n+](CC)c2ccc(Cl)cc21,-5.0,·,·,-6.2,-3.8,4.7
SMILES,Rtt109 HAT inh,Cneo AK release,miR122 inh,INS-1E GSIS act,Env fusion inh,dFosB activator
Cn1c(SCC(=O)N/N=C/C=C/c2ccccc2[N+](=O)[O-])nc2ccccc21,2.2,·,·,-32.3,-1.6,5.1
CCNc1nn2ccccc2c1/C=C(\C#N)C(=O)OCC,-0.5,-1.4,-5.8,66.4*,-18.8,-1.2
COC(=O)C[C@@H]1OC[C@H](C(C)C)N1S(=O)(=O)c1ccc(C)cc1,·,·,·,44.2*,-18.0,·
Cc1cccc(-c2nc(CSCC(=O)N3CCN(c4ccccn4)CC3)c(C)o2)c1,1.8,0.2,-2.8,·,89.3*,-5.3
O=C(N/N=C/c1ccco1)c1cc2ccccc2o1,4.9,-2.2,-6.5,2.6,-6.9,-8.9
Cc1ccc2nc(N/N=C/c3ccccc3F)nc(-c3ccccc3)c2c1,-2.8,5.2,·,4.2,-23.7,3.1
COc1ccccc1C(=O)NCC(=O)N=Nc1c(O)n(C(C)C)c2ccccc12,63.6*,1.1,-0.5,14.9,3.3,-5.6
C[C@H]1CN([C@@H](C)CO)C(=O)c2cc(NS(=O)(=O)c3ccc(F)cc3)ccc2O[C@@H]1CN(C)S(=O)(=O)c1ccccc1,·,104.5*,16.3[16.7 µM],-8.0,-22.7[16.7 µM],·
O=C(c1ccncc1)N1C[C@@H]2[C@H](c3ccccc31)[C@@H](CO)N2C(=O)Nc1ccc(F)cc1,·,4.7,20.5[16.7 µM],-2.5,·,·
CC(C)CC#Cc1ccc2c(c1)O[C@@H](CN(C)C(=O)Nc1ccccc1F)[C@H](C)CN([C@@H](C)CO)S2(=O)=O,·,-2.2,13.1[16.7 µM],-9.1,12.4[16.7 µM],·
O=C(Nc1cccc(S(=O)(=O)N2CCCCCC2)c1)c1cncc(Br)c1,2.0,-3.3,3.9,·,55.7*,-5.7
O=C(Nc1cccc(F)c1)N1C[C@@H]2N[C@H](C1)C2c1ccc(-c2ccccc2F)cc1 (stereo not given in full),·,·,·,-4.9,·,·
O=C(COC(=O)c1cc(S(=O)(=O)Nc2ccccc2Cl)ccc1O)Nc1ccc(F)c(F)c1F,-7.9,-9.9,·,·,-38.6,24.7*
C[C@H](CO)N1C[C@H](C)[C@@H](CN(C)Cc2ccc(Cl)c(Cl)c2)Oc2ccc(N(C)C)cc2C1=O,·,-6.9,63.0[16.7 µM],-32.3,58.5*[16.7 µM],·
